Measurements: ChEMBL document CHEMBL1137747, “Fullerene derivatized s-triazine analogues as antimicrobial agents” (2009)
Values after ≈ are worked out from the molar mass of the structure shown. Active and inactive are the calls of the source. The calls are words filed in the database; no cut-off is given here.

How the values were obtained:
[1] = system: Bacillus subtilis; assay: Antibacterial activity against Bacillus subtilis at 100 ug/ml by disk diffusion method; type: functional; details: read-out: IZ
Summary of the method: (§1)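 Agar disc diffusion on nutrient agar plates. Inoculum of […] (0.5 McFarland) spread evenly over the agar surface. Whatman filter paper discs, 6.25 mm diameter, dry-heat sterilized at 140 °C for 1 h, soaked in test solution and placed on the agar. Plates inverted and incubated 24 h at 37 °C. Solvent and growth controls and a ciprofloxacin reference run alongside. Inhibition zones measured.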

[2] = system: Klebsiella pneumoniae; assay: Antibacterial activity against Klebsiella pneumoniae at 100 ug/ml by disk diffusion method; type: functional; details: for zone of inhibition at 100 µg/mL: read-out: IZ; summary of the method: as §1
[3] = system: Pseudomonas aeruginosa; assay: Antibacterial activity against Pseudomonas aeruginosa at 100 ug/ml by disk diffusion method; type: functional; details: for zone of inhibition at 100 µg/mL: read-out: IZ; summary of the method: as §1
[4] = system: Bacillus pumilus; assay: Antibacterial activity against Bacillus pumilus at 100 ug/ml by disk diffusion method; type: functional; details: read-out: IZ; summary of the method: as §1
[5] = system: Staphylococcus aureus; assay: Antibacterial activity against Staphylococcus aureus at 100 ug/ml by disk diffusion method; type: functional; details: read-out: IZ; summary of the method: as §1
[6] = system: Escherichia coli; assay: Antibacterial activity against Escherichia coli at 100 ug/ml by disk diffusion method; type: functional; details: for zone of inhibition at 100 µg/mL: read-out: IZ; summary of the method: as §1
[7] = system: Bacillus subtilis; assay: Antibacterial activity against Bacillus subtilis by broth dilution technique
[8] = system: Klebsiella pneumoniae; assay: Antibacterial activity against Klebsiella pneumoniae by broth dilution technique
[9] = system: Bacillus pumilus; assay: Antibacterial activity against Bacillus pumilus by broth dilution technique

| SMILES | zone of inhibition at 100 µg/mL [1] | inhibition zone (IZ) [2] | zone of inhibition at 100 µg/mL [3] | zone of inhibition at 100 µg/mL [4] | zone of inhibition at 100 µg/mL [5] | zone of inhibition at 100 µg/mL [6] | inhibition zone (IZ) [3] | inhibition zone (IZ) [6] | zone of inhibition at 100 µg/mL [2] | MIC [7] | MIC [8] | MIC [9] |
| --- | --- | --- | --- | --- | --- | --- | --- | --- | --- | --- | --- | --- |
| Nc1nc(N)nc(N/N=C/c2ccc(C=O)cc2)n1 | 16 mm | inactive | 11 mm | 15 mm | 9 mm | 15 mm | – | – | – | – | – | – |
| CN(C)c1nc(N/N=C/c2ccc(C=O)cc2)nc(N(C)C)n1 | 10 mm | inactive | – | 10 mm | 9 mm | – | inactive | inactive | – | – | – | – |
| CNc1nc(N/N=C/c2ccc(C=O)cc2)nc(N(C)C)n1 | 10 mm | – | 10 mm | 11 mm | 10 mm | 12 mm | – | – | 12 mm | – | – | – |
| CNc1nc(NC)nc(N/N=C/c2ccc(C=O)cc2)n1 | 12 mm | – | 11 mm | 10 mm | 11 mm | 14 mm | – | – | 14 mm | – | – | – |
| CNc1nc(N)nc(N/N=C/c2ccc(C=O)cc2)n1 | 18 mm | – | 13 mm | 13 mm | 9 mm | 15 mm | – | – | 15 mm | – | – | – |
| O=C(O)c1cn(C2CC2)c2cc(N3CCNCC3)c(F)cc2c1=O [CIPROFLOXACIN] | 38 mm | – | 32 mm | 36 mm | 22 mm | 27 mm | – | – | 19 mm | 0.06 µg/mL (≈ 0.181 µM) | 12.5 µg/mL (≈ 37.7 µM) | 0.25 µg/mL (≈ 0.754 µM) |
